TRPC4 agonist: TRPC4 (mouse) channel activation; Q9QUQ5; 310,000 compounds, 0.49% hits; B-score at 10 µM; HEK293 TRPC4beta/mu-opioid, Fluo4 calcium fluorescence; stronger effect = higher value; AID 2237;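 active means B-score above 5 SD of library B-scores, and initial fluorescence ratio not above library mean plus 5 SD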;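 further: positive B-score marks a calcium rise read as TRPC4 activation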
Target sequence (Q9QUQ5 whole entry, looked up): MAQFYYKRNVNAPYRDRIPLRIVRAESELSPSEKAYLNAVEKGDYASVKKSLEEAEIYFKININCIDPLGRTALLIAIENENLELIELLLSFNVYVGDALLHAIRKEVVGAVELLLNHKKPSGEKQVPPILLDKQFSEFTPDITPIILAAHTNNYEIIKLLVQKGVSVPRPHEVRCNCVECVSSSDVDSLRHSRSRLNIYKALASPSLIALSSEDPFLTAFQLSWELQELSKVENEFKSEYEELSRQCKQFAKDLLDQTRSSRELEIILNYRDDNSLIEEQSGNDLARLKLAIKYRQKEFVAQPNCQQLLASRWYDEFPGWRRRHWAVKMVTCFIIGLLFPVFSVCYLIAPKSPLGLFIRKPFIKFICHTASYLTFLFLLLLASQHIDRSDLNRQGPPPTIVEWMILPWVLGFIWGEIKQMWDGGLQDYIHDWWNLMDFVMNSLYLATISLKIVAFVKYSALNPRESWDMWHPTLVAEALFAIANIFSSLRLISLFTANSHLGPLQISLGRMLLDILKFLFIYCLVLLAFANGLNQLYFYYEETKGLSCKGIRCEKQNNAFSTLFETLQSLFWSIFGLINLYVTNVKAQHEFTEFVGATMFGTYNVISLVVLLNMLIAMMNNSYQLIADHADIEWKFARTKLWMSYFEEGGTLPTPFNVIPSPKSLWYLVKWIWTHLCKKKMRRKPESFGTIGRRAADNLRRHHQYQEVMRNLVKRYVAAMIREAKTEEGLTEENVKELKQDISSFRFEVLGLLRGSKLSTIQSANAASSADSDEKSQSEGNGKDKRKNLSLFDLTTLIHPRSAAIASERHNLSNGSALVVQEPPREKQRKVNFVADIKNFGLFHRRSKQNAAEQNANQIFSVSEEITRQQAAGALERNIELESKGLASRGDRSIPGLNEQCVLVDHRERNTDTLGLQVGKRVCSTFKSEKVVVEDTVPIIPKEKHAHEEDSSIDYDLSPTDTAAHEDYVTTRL
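System – HEK293 cells stably co-expressing mouse TRPC4beta and mu-opioid receptor · Signal – Fluo4 calcium-sensitive dye fluorescence, kinetic, 1 Hz baseline · Benchmarks – buffer (low) and maximal DAMGO (high) · Read-out – B score of integrated fluorescence ratio per well · Incubation – dye loading 45 min room temperature, 110 s kinetic read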
TRPC6 inhibitor: inhibitors of mouse TRPC6 channel; HEK293-TRPC6, membrane potential dye, ACh-evoked depolarization; stronger effect = lower value; AID 2553; Q61143; 310,000 compounds, 1.1% hits; B-score at 10 µM;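 active means B-score under library mean minus 3 SD, initial fluorescence not abnormally high, positive integrated signal ratio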;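 further: B-score derived from integrated fluorescence ratio over the kinetic read; more negative B-score means stronger inhibition of depolarization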
TRPC4 inh: inhibitors of mouse TRPC4 channel. Q9QUQ5. HEK293 TRPC4beta/mu-opioid, DAMGO-evoked Fluo4 calcium flux; stronger effect = lower value. B-score at 10 µM. 300,000 compounds, 0.39% hits. AID 2247;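 active means B-score over 3 SD under the library average, no early fluorescence shift, positive overall ratio signal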
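Assay system: HEK293 cells with stable TRPC4beta plus mu-opioid receptor expression. Dosing: single dose. Measured by: Fluo4 Ca2+ flux fluorescence. Also added: DAMGO in two steps, submaximal then maximal. Read-out: B score from integrated Fluo4 fluorescence ratio.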
TRPC6 activator: mouse TRPC6 channel activation; HEK293-TRPC6 membrane potential dye fluorescence; stronger effect = higher value; B-score at 10 µM; 310,000 compounds, 0.13% hits; AID 2550;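 active means B-score of the integrated fluorescence ratio above library mean plus 3 SD, and starting fluorescence ratio within library mean plus 5 SD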;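 further: higher score means more depolarization so channel activation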
TRPC4 potent: allosteric potentiators of mouse TRPC4 channel. HEK293 TRPC4beta/mu-opioid, DAMGO EC20, Fluo-4 Ca2+ flux; stronger effect = higher value. B-score at 10 µM. 310,000 compounds, 0.42% hits. AID 2227;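 active means B-score of calcium response area above 5 SD of library B-scores, with initial fluorescence ratio within 5 SD of library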;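 further: B-score of integrated fluorescence ratio over time as area under calcium response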
TRPC4 spec 2: second check of whether TRPC6 inhibitors also affect mouse TRPC4; shares compounds with TRPC6 inhibitor; HEK293 TRPC4/MOR, membrane potential dye fluorescence; channel activated by saturating DAMGO dose; inhibition, % at 10 µM; 920 compounds, 42% hits; AID 2776;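 active means compounds whose fluorescence signal differed from control wells by over 3 SD, either direction, in both duplicate plates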
TRPC4 spec: tests whether TRPC6 inhibitors also affect mouse TRPC4 | shares compounds with TRPC6 inhibitor | HEK293 TRPC4/mu-opioid, membrane potential fluorescence | activity change, negative = inhibition, % at 10 µM | 920 compounds, 61% hits;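 active means rise or fall in signal beyond 3 SD of buffer-only wells in both replicate plates, either sign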;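 further: integrated kinetic ratio of fluorescence range over baseline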
HEK293 MPD ctr 2-1: second check of TRPC6 inhibitor effects in parental HEK293 cells; 920 compounds, 31% hits; parental HEK293 membrane potential dye fluorescence; maximal acetylcholine challenge after compound addition; signal change vs control, % at 10 µM; shares compounds with TRPC6 inhibitor;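 active means membrane potential signal moving either way by over 3 SD of the maximum-effect control, in both duplicate plates, meaning non-specific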
HEK293 MPD ctr-1: counter-screen for TRPC6 inhibitors: effect in parental HEK293 cells; shares compounds with TRPC6 inhibitor; parental HEK293 membrane potential dye fluorescence; membrane potential signal change, % at 10 µM; 920 compounds, 60% hits;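 active means membrane potential signal shifting up or down by more than 3 SD of buffer-only wells, on both duplicate plates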
HEK293 MPD ctr-2: checks TRPC6 modulator effects in parental HEK293 cells; AID 488924; membrane potential signal change, % at 10 µM; 2,400 compounds, 51% hits; membrane potential dye fluorescence; shares compounds with TRPC6 inhibitor;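 active means membrane potential signal moves up or down beyond 5 SD from buffer-only wells, on both duplicate plates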
HEK293 MPD ctr 2-2: parental HEK293 nonspecific activity of TRPC6 modulators, second screen; shares compounds with TRPC6 inhibitor; membrane potential dye fluorescence; after compound, maximal acetylcholine stimulation; inhibition, % at 10 µM; 2,400 compounds, 14% hits; AID 488926;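 active means membrane potential signal drops by more than 5 SD from the mean control signal, in both duplicate plates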;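 further: plate controls were acetylcholine ECmax control wells for no effect and buffer only wells for full effect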
TRPC4 ctr mod: selectivity of TRPC6 modulators against mouse TRPC4 | shares compounds with TRPC6 inhibitor | HEK293 TRPC4/mu-opioid, membrane potential fluorescence | percent change from control (negative = decrease, positive = increase), % at 10 µM | 2,400 compounds, 69% hits | AID 488927;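 active means membrane potential signal moved up or down beyond 5 SD of buffer control wells, in both duplicate plates, actives on both sides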;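 further: plate controls were assay buffer wells for no effect and DAMGO maximal-effect wells for full effect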
TRPC4/MOR inh 2: second selectivity test of TRPC6 modulators against mouse TRPC4; shares compounds with TRPC6 inhibitor; HEK293 TRPC4/mu-opioid, membrane potential dye fluorescence; stimulated with maximal-effect DAMGO; inhibition, % at 10 µM; 2,400 compounds, 55% hits;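 active means drop in membrane potential signal beyond 5 SD of the control wells in both duplicate plates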;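 further: TRPC4 counter screen for TRPC6 hits run under conditions tuned for TRPC6 not TRPC4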
TRPC6 inh conf: confirmation of mouse TRPC6 inhibitors; shares compounds with TRPC6 inhibitor; HEK293-TRPC6, membrane potential dye, ACh-evoked depolarization; inhibition, % at 10 µM; 3,300 compounds, 43% hits;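 active means fluorescence ratio falls more than 5 SD below the full-stimulation control mean, in both duplicate runs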;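 further: integrated fluorescence ratio of peak minus minimum over baseline after agonist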
TRPC6 act confirm: mouse TRPC6 activator confirmation; shares compounds with TRPC6 inhibitor; HEK293-TRPC6 membrane potential dye fluorescence, FDSS; AID 488961; activation, % at 10 µM; 2,800 compounds, 11% hits;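 active means ratio signal rise beyond 5 SD above unstimulated control wells' mean, seen in both duplicate runs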;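 further: plate controls were buffer EC0 wells for no effect and acetylcholine ECmax response for full effect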
The depositor's hits bear a star; i = inactive; . = no result given. Rows were chosen to be rich in hits. Some 2.3% of all compounds tested hit in one or more screens of this group.

SMILES	TRPC4 agonist	TRPC6 inhibitor	TRPC4 inh	TRPC6 activator	TRPC4 potent	HEK293 MPD ctr-2	HEK293 MPD ctr 2-2	TRPC4 ctr mod	TRPC4/MOR inh 2	TRPC6 inh conf	TRPC6 act confirm	others
CC(C)n1ncc(N2CCOCC2)c(Cl)c1=O	i	i	i	i	i	.	.	.	.	.	.
O=C(NC(Nc1nc2ccc([N+](=O)[O-])cc2s1)(C(F)(F)F)C(F)(F)F)c1cccnc1	i	-8.2*	i	15*	i	388%*	93%*	92%*	60%*	77%*	88%*
Cc1cc(C)c2nc3nc(C)c(C)cc3c(N)c2c1	i	-5.8*	i	i	i	i	i	-25%*	34%*	59%*	i
CCN(CC)CCCNC(=O)c1ccc2c(Cl)c3c(nc2c1)CCCC3	i	i	i	i	i	.	.	.	.	.	.
CN(C)CCCNC(=O)N1c2ccccc2C=Cc2ccccc21	i	-5.3*	i	i	i	i	i	i	i	66%*	i
CCC(C)[C@H](NC(=O)C1CC(=O)N(c2ccc(OC)cc2)C1)C(=O)NC1CCCC1 (some centres undefined)	i	i	i	i	i	.	.	.	.	.	.
CN1C(=O)/C(=C\c2ccc(N(C)C)cc2)OC1=S	i	i	i	19*	i	322%*	i	74%*	i	i	123%*
CN(CC(=O)Nc1cccc(F)c1)C(=O)c1cc([N+](=O)[O-])ccc1N1CCOCC1	i	i	i	i	i	.	.	.	.	.	.
COc1ccc(C(CNC(=O)c2cccc(NS(=O)(=O)c3ccc(C)c(F)c3)c2)N(C)C)cc1 (centres undefined)	81*	i	i	i	i	.	.	.	.	.	.
O=C(CN1CCCC1)Nc1c2c(nc3ccccc13)N(Cc1ccccc1)CC2	i	-6.1*	i	i	i	-312%*	i	-49%*	62%*	46%*	i
COc1ccc(C(C(=O)NC(C)(C)C)N(C(=O)CCC(=O)Nc2cc(C)on2)c2c(C)cccc2C)cc1 (centres undefined)	i	i	i	i	i	.	.	.	.	.	.
O=C(C[n+]1cc(-c2ccc(F)cc2)n2c1CCC2)N1c2ccccc2Sc2ccccc21	i	-7.9*	i	i	i	i	i	i	i	70%*	i
Brc1ccc(N/N=C(/N=Nc2nn[nH]n2)c2ccccc2)cc1	i	-11*	-6*	i	i	-256%*	i	-44%*	91%*	65%*	i
COc1ccc(CCn2c(=N)c(C(=O)NCc3ccco3)cc3c(=O)n4ccccc4nc32)cc1	i	-5.9*	i	i	i	-164%*	i	-36%*	i	i	i
COc1ccc(CCNC(=O)CCCOc2cc(=O)n(C)c3ccccc23)cc1OC	i	i	i	i	i	.	.	.	.	.	.
NS(=O)(=O)c1ccc(CCNCc2ccccc2OCc2ccc(Cl)cc2)cc1	i	-6.8*	-5*	i	i	.	.	.	.	62%*	i	TRPC4 spec 2=30%*;TRPC4 spec=i;HEK293 MPD ctr 2-1=i;HEK293 MPD ctr-1=2.1%*
CC(C)Nc1ccc(Nc2ccnc3cc4ccccc4cc23)cc1	i	-6.2*	i	i	i	i	i	i	54%*	i	i
COc1ccc(/C=C/CN2CCCC(CCC(=O)NCc3ccc(F)c(F)c3)C2)cc1 (centres undefined)	i	-7.4*	i	i	i	.	.	.	.	i	i	TRPC4 spec 2=48%*;TRPC4 spec=0.3%*;HEK293 MPD ctr 2-1=i;HEK293 MPD ctr-1=7.4%*
Cc1ccc(C(=O)NNC2=Nc3cccc4cccc2c34)cc1	i	-5.3*	i	i	i	i	i	i	i	i	i
CCOC(=O)c1c(-c2ccccc2)oc2cc(CN(C)C)c(O)c(CN(C)C)c12	i	-7.7*	i	i	i	.	.	.	.	i	i	TRPC4 spec 2=i;TRPC4 spec=i;HEK293 MPD ctr 2-1=270%*;HEK293 MPD ctr-1=i
COc1ccccc1CNC(=O)Cn1c(=O)c2cccn2c2cccnc21	i	i	i	i	i	.	.	.	.	.	.
CN1CCc2c(sc3c2c(=O)n(-c2ccc(Cl)cc2)c2nncn32)C1	i	-5.1*	i	i	i	-106%*	i	-21%*	i	i	i
Cc1ccccc1OCC(=O)Nc1ccccc1NC(=O)c1ccco1	i	i	i	i	i	.	.	.	.	.	.
COc1ccc(C2=NOC(Cn3nc(C(=O)NCc4cccc(C(F)(F)F)c4)cc3-c3ccccc3)C2)cc1 (centres undefined)	i	i	i	i	i	.	.	.	.	.	.
CCOC(=O)c1ccc(NC(=O)NCc2ccncc2)cc1	i	-5.5*	i	i	i	i	i	i	i	i	.
CCN1CCN(c2ccc(S(=O)(=O)N3CCCCC3)cc2NC(=O)COc2cc(C)ccc2Cl)CC1	i	-5.7*	i	i	25*	i	i	i	54%*	i	i
CCCCN(C)CCCNC(=O)CN1C(=O)COc2ccc(S(=O)(=O)N3CCOCC3)cc21	i	-5.4*	i	i	i	i	i	i	i	i	i
